The values below come from ChEMBL document CHEMBL3352814, “Design, synthesis and biological evaluation of biphenylamide derivatives as Hsp90 C-terminal inhibitors” (Eur J Med Chem, 2015).

The nature of assay [1]: Antiproliferative activity against human SKBR3 cells after 72 hrs by MTS/PMS assay. It is filed as functional, cell-based. The note with it: SK-BR-3, 72 h. The method, boiled down: (§1)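 Cells kept in 1:1 Advanced DMEM/F12 with non-essential amino acids, 2 mM L-glutamine, penicillin/streptomycin and 10% FBS at 37 °C, 5% CO2. Seeded 2000 cells/well, attached overnight, then given compound at varying concentrations in DMSO (1% final) for 72 h. Viable cells read by MTS/PMS. Normalised to 1% DMSO wells as 100% proliferation. IC50 from separate experiments run in triplicate.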

Assay [2] deals with MCF7. As to the kind of experiment: Antiproliferative activity against human MCF7 cells after 72 hrs by MTS/PMS assay. The note with it: MCF7, 72 h. It is filed as functional, cell-based. The essentials:
as §1

Assay [3] has as its target T1, Heat shock protein HSP90 (Homo sapiens) (UniProt P07900+P08238). As to the kind of experiment: Inhibition of HSP90 in human MCF7 cells assessed as induction of Her2 protein degradation at 0.5 to 5 times antiproliferative IC50 level after 24 hrs by Western blotting method. It is filed as cell-based. The essentials: (§2)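 MCF-7 cells, grown as for proliferation, treated 24 h with compound in DMSO (1% final). Geldanamycin 0.5 μM and DMSO served as controls. Lysis in cold RIPA with 1 mM PMSF, 2 mM orthovanadate and protease inhibitors, 1 h on ice, then cleared at 14000g, 10 min, 4 °C. BCA protein assay; 20 μg protein run reducing, blotted to nitrocellulose, probed with client antibodies, HRP chemiluminescence. High and low doses were 5-fold and 0.5-fold the antiproliferative value.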
(In general: Immunoblotting shows a protein as a band on a membrane.)

For assay [4], the target named is T1, Heat shock protein HSP90 (Homo sapiens). Description: Inhibition of HSP90 in human MCF7 cells assessed as induction of Raf protein degradation at 0.5 to 5 times antiproliferative IC50 level after 24 hrs by Western blotting method. The format is cell-based. The method, boiled down:
as §2

Assay [5] has the same target. As to the kind of experiment: Inhibition of HSP90 in human MCF7 cells assessed as induction of Akt protein degradation at 0.5 to 5 times antiproliferative IC50 level after 24 hrs by Western blotting method. It is filed as cell-based. The essentials:
as §2

The target is the same in assay [6]. As to the kind of experiment: Inhibition of HSP90 in human MCF7 cells assessed as induction of Her2 protein degradation at 0.5 times antiproliferative IC50 level after 24 hrs by Western blotting method. It is filed as cell-based. The method, boiled down:
as §2

The target is the same in assay [7]. As to the kind of experiment: Inhibition of HSP90 in human MCF7 cells assessed as induction of Raf protein degradation at 0.5 times antiproliferative IC50 level after 24 hrs by Western blotting method. It is filed as cell-based. The essentials: as §2
For assay [8] the target is unchanged. As to the kind of experiment: Inhibition of HSP90 in human MCF7 cells assessed as induction of Akt protein degradation at 0.5 times antiproliferative IC50 level after 24 hrs by Western blotting method. It is filed as cell-based. The essentials:
as §2

Assay [9] shares this target. Description: Inhibition of HSP90 in human MCF7 cells assessed as induction of Her2 protein degradation at 0.1 to 5 uM after 24 hrs by Western blotting method. It is filed as cell-based. The essentials:
as §2

Assay [10] shares this target. Description: Inhibition of HSP90 in human MCF7 cells assessed as induction of Raf protein degradation at 0.1 to 5 uM after 24 hrs by Western blotting method. The format is cell-based. The method, boiled down:
as §2

Assay [11] has the same target. As to the kind of experiment: Inhibition of HSP90 in human MCF7 cells assessed as induction of Akt protein degradation at 0.1 to 5 uM after 24 hrs by Western blotting method. The format is cell-based. The method, boiled down: as §2

The source made the active and inactive calls. The rule behind the calls is not given here.

A word on the IC50: it is the concentration at which inhibition is half-maximal. A lower IC50 goes with inhibition by little substance. `CN1CCC(Oc2ccc(-c3ccc(NC(=O)c4cc5ccccc5[nH]4)cc3)cc2)CC1`: the IC50 in assay [1] turned out to be 640 nM; in assay [2], 580 nM. In addition, the inhibition entry in assay [3], in assay [4] and in [5] was “Active” throughout.

On to `CN1CCC(Oc2ccc(-c3ccc(NC(=O)c4ccc(I)cc4)cc3)cc2)CC1`, for which the IC50 was found to be 310 nM in assay [1] and 580 nM in [2]. The inhibition result in assay [3], in assay [4] and in assay [5] was “inactive” in each case.

Turning to `CC(C)=CCc1cc(C(=O)Nc2cccc(-c3cccc(OC4CCN(C)CC4)c3)c2)ccc1O`, the IC50 amounted to 2790 nM in [1] and 1170 nM in assay [2]. Besides, the inhibition result in [6], in assay [7] and in assay [8] was “Active” throughout.

With `CC(C)=CCc1cc(C(=O)Nc2ccc(-c3ccc(OC4CCN(C)CC4)cc3)cc2)ccc1O`, the IC50 in [1] amounted to 2270 nM; in assay [2], 1850 nM. Moreover, the inhibition result in assay [6], in assay [7] and in [8] was “Active” throughout.

`COc1ccc(C(=O)Nc2ccc(-c3ccc(OC4CCN(C)CC4)cc3)cc2)cc1`: the IC50 was 490 nM in assay [1] and 650 nM in assay [2]. The inhibition result in assay [3], in assay [4] and in assay [5] was “Active” in each case.

For `COc1ccc(C(=O)Nc2ccc(-c3ccc(OC4CCN(C)CC4)cc3)cc2)cc1-c1cccc(Cl)c1`, the IC50 amounted to 330 nM in assay [1] and 320 nM in assay [2]. In addition, the inhibition entry in assay [6], in assay [7] and in [8] was “Active” throughout.

Turning to `COc1cccc(-c2cc(C(=O)Nc3ccc(-c4ccc(OC5CCN(C)CC5)cc4)cc3)ccc2OC)c1`, the results for the IC50 in [1] and in assay [2] were 470 nM and 710 nM, respectively. The inhibition entry in assay [6], in assay [7] and in assay [8] was “Active” each time.

As for `CN1CCC(Oc2ccc(-c3ccc(NC(=O)c4cccc5ccccc45)cc3)cc2)CC1`, the IC50 was 350 nM in assay [1] and 490 nM in assay [2]. Also, the inhibition entry in assay [3], in [4] and in [5] was “Active” throughout.

Take `CN1CCC(Oc2ccc(-c3ccc(NC(=O)c4cccc(-c5ccccc5)c4)cc3)cc2)CC1`: the IC50 was determined as 730 nM in assay [1] and 1150 nM in assay [2]. The inhibition result in assay [3], in [4] and in assay [5] was “Active” in each case.

As to `COc1cccc(-c2cc(C(=O)Nc3cccc(-c4cccc(OC5CCN(C)CC5)c4)c3)ccc2OC)c1`, the IC50 was found to be 1620 nM in [1] and 2000 nM in assay [2]. Also, the inhibition entry in [6], in [7] and in assay [8] was “Active” each time.

For the compound `CN1CCC(Oc2ccc(-c3ccc(NC(=O)c4ccc(Br)cc4)cc3)cc2)CC1`, the half-inhibitory concentration (IC50) in assay [1] and in assay [2] was 520 nM each time. For the same compound, the inhibition entry in assay [3], in assay [4] and in assay [5] was “inactive” in each case.

As for `CN1CCC(Oc2ccc(-c3ccc(NC(=O)c4ccc5ccccc5c4)cc3)cc2)CC1`, the values for the IC50 in assay [1] and in assay [2] were 220 nM and 580 nM, respectively. Besides, the inhibition result in assay [3], in assay [4] and in assay [5] was “Active” in each case.

On to `COc1ccc(C(=O)Nc2ccc(-c3ccc(OC4CCN(C)CC4)cc3)cc2)cc1-c1ccc(OC(C)=O)cc1`, for which the IC50 turned out to be 140 nM in assay [1] and 640 nM in [2]. Besides, the inhibition entry in assay [6], in [7] and in [8] was “Active” each time. For the same compound, the inhibition result in [9], in assay [10] and in assay [11] was “Dose-dependent effect” each time.

`CN1CCC(Oc2ccc(-c3ccc(NC(=O)c4ccc(Cl)cc4)cc3)cc2)CC1`: the IC50 in assay [1] came out at 570 nM; in assay [2] it was 520 nM. Besides, the inhibition entry in [3], in assay [4] and in assay [5] was “inactive” each time.

As to `COc1ccc(C(=O)Nc2ccc(-c3ccc(OC4CCN(C)CC4)cc3)cc2)cc1-c1ccccc1`, the IC50 in [1] was 510 nM; in [2], 840 nM. Further, the inhibition result in assay [6], in assay [7] and in assay [8] was “Active” in each case.

As to `COc1cccc(-c2cc(C(=O)Nc3ccc(-c4ccc(OC5CCN(C)CC5)cc4[N+](=O)[O-])cc3)ccc2OC)c1`, the IC50 was 1180 nM in [1] and 1300 nM in [2].
